Where no end group is shown, it is not given here. The star is where a group is joined. αGalNAc = CC(=O)N[C@@H]1[C@@H](O)[C@@H](O)[C@@H](CO)O[C@@H]1*
Legend:
Test in all cases: Enzyme kinetics, UDP-[3H]-GalNAc transfer to
Format in all cases: biochemical
human GalNAc-T6 = target: T1, human GalNAc-T6 (Homo sapiens, UniProt Q8NCL4); details: peptide as acceptor substrate
T1 sequence (Q8NCL4 1-622): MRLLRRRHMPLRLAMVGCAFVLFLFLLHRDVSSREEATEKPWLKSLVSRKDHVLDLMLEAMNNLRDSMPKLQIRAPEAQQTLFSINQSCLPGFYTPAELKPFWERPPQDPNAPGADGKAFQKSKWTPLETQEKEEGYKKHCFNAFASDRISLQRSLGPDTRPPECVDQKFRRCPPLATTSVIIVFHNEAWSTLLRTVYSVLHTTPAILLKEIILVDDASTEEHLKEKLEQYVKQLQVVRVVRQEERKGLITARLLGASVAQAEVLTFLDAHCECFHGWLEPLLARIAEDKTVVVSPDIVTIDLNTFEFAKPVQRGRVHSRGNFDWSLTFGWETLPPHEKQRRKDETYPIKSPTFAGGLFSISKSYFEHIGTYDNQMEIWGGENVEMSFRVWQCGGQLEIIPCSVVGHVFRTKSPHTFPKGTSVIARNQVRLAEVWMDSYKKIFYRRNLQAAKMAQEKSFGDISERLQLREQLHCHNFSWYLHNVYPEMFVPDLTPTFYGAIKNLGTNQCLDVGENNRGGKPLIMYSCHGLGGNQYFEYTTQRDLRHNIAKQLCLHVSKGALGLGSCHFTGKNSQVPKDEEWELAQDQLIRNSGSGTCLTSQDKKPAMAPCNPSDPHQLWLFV
How it was run: (§1)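 Radiochemical transfer assay with 0.02–0.03 µM purified enzyme, 0.02–0.7 mM acceptor and 0.2 mM UDP-[3H]-GalNAc in 100 mM sodium cacodylate pH 6.5, 1 mM β-mercaptoethanol and 10 mM MnCl2 at 37 °C. T6 and T12 were HEK293F-expressed and His-Trap purified. Reactions were EDTA-quenched and product separated by Sephadex G10. Initial rates (<30% donor used) were normalised to a fresh-enzyme reference glycopeptide. Runs used 5–7 concentrations, 2–5 repeats, and Michaelis–Menten (± substrate-inhibition) fits.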

human GalNAc-T3 = target: T2, human GalNAc-T3 (Homo sapiens, UniProt Q14435); details: naked peptides as acceptor substrates
T2 sequence (Q14435 92-633): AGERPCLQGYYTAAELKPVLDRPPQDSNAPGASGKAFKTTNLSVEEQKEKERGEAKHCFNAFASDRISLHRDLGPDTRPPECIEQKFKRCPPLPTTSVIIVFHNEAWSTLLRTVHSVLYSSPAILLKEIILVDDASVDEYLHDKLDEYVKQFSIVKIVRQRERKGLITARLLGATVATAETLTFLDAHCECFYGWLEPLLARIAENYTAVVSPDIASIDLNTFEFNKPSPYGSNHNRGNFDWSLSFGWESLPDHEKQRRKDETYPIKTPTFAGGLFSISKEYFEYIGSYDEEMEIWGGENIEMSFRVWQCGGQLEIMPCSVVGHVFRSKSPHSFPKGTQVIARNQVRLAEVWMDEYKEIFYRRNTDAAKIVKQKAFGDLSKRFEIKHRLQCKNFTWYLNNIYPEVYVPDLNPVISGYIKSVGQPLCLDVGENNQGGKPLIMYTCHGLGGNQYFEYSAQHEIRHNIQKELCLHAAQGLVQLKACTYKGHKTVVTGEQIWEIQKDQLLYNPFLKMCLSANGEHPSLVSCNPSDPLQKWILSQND
How it was run: as §1

human GalNAc-T4 = details: peptide as acceptor substrate; Supplementary Fig. 16a
human GalNAc-T12 = details: peptide as acceptor substrate; Supplementary Fig. 16a
How it was run: as §1

## FGF23c: FGF23 model glycopeptide substrate (T*171–T178, T* = Thr-O-GalNAc) (T(αGalNAc)PIPRRHT-NH2; UniProt Q9GZV9 171-178, looked up, fragment)
Human GalNAc-T6
  Km of GalNAc-T6 compared to GalNAc-T3: slightly better Km
Human GalNAc-T6; Supplementary Fig. 16b
  Kcat of GalNAc-T6 relative to that of GalNAc-T3: ~ 3.5 fold

## GAYAVTPGPAG [OP1]
Human GalNAc-T3
  activity among the OP1 to OP10 peptide series: the most active of the series

## FGF23b: shorter FGF23 model peptide substrate (A171–T178)
Human GalNAc-T4
  activity of GalNAc-T4 against the peptide: very low
Human GalNAc-T12
  activity of GalNAc-T12 against the peptide: very low
